In ChEMBL document CHEMBL3994592, “Antimicrobial Oligophenalenone Dimers from the Soil Fungus Talaromyces stipitatus” (J Nat Prod, 2016):
In brackets after ≈: the same amount, converted by molar mass.

What was measured:
Staphylococcus aureus = test: Antibacterial activity against Staphylococcus aureus ATCC 6538 after 24 hrs; format: functional; settings: ATCC 6538, 24 h
How it was run: (§1)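 Broth microdilution in LB. Precultures were grown 24 h at 37 °C in 10 mL LB and diluted 1/1000 (OD600 0.01) into 96-well plates. Two-fold serial dilutions were made from 10 mg/mL stocks, 2 µL per 200 µL medium. Plates were incubated 24 h at 37 °C and OD read at 595 nm. MIC is the concentration giving a 90% decrease versus DMSO-only control, obtained by curve fitting.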

[1] = test system: Staphylococcus haemolyticus; test: Antibacterial activity against Staphylococcus haemolyticus MNHN26 after 24 hrs; format: functional; settings: MNHN26, 24 h; how it was run: as §1
Enterococcus faecalis = test: Antibacterial activity against Enterococcus faecalis CIP 103014 after 24 hrs; format: functional; settings: CIP 103014, 24 h; how it was run: as §1
Escherichia coli = test: Antibacterial activity against Escherichia coli ATCC 8739 after 24 hrs; format: functional; settings: ATCC 8739, ATCC 8739, 24 h; how it was run: as §1
HeLa = test: Cytotoxicity against human HeLa cells assessed as reduction in cell viability by MTT assay; format: functional, cell-based
How it was run: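 HeLa cells were seeded at 2500 cells/well, incubated overnight, then exposed in exponential growth to a range of concentrations for four doubling times. Viability was measured by MTT, 4 h at 37 °C, with formazan read at 560 nm. Concentration inhibiting growth by 50% versus untreated controls was taken from dose-survival curves. At least three independent experiments, each in duplicate; cisplatin served as control.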

Row | Compound | MIC90 (Staphylococcus aureus) | MIC90 [1] | MIC90 (Enterococcus faecalis) | MIC (Escherichia coli) | IC50 (HeLa)
1 | CN(C)[C@@H]1C(O)=C(C(N)=O)C(=O)[C@@]2(O)C(O)=C3C(=O)c4c(O)cccc4[C@@](C)(O)[C@H]3C[C@@H]12 [TETRACYCLINE] | 0.05 µg/mL (≈ 0.113 µM) | 29.5 µg/mL (≈ 66.4 µM) | 0.4 µg/mL (≈ 0.9 µM) | – | –
2 | CC(=O)O[C@H]1[C@@H]2C(=O)c3c(C)cc(O)c4c3[C@@]1(COC4=O)C1=C2c2c(C)cc(O)c3c2[C@@](O)(COC3=O)C1=O | 29.3 µg/mL (≈ 55 µM) | > 30 µg/mL | > 30 µg/mL | > 100 µg/mL | > 100 µM
3 | CC(=O)O[C@H]1[C@@H]2C(=O)c3c(C)cc(O)c4c3[C@@]1(COC4=O)c1c(O)c3c4c(c(O)cc(C)c4c12)C(=O)OC3 | 5.2 µg/mL (≈ 10.1 µM) | 9.5 µg/mL (≈ 18.4 µM) | 2.4 µg/mL (≈ 4.65 µM) | > 100 µg/mL | –
4 | CO[C@@]12c3c(C)cc(O)c4c3C(=C(O)[C@@H]1[C@]13COC(=O)c5c(O)cc(C)c(c51)C(=O)[C@H]2[C@@H]3OC(C)=O)C=NC4=O | 5 µg/mL (≈ 9.17 µM) | 20.4 µg/mL (≈ 37.4 µM) | > 30 µg/mL | > 100 µg/mL | 49.5 µM
5 | CO[C@H]1OC(=O)c2c(O)cc(C)c3c4c(c(O)c1c23)[C@]12COC(=O)c3c(O)cc(C)c(c31)C(=O)[C@H]4[C@@H]2OC(C)=O | 15.6 µg/mL (≈ 28.5 µM) | > 30 µg/mL | > 30 µg/mL | > 100 µg/mL | > 50 µM
6 | CC(=O)O[C@H]1[C@@H]2C(=O)c3c(C)cc(O)c4c3[C@@]1(COC4=O)c1c(O)c(C=O)c3cc(O)cc(C)c3c12 | > 50 µg/mL | > 50 µg/mL | > 50 µg/mL | > 100 µg/mL | > 50 µM
